Source: PubChem BioAssay
Calls of active or inactive are those of the source.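 How the source made its calls, unless noted: active means viability loss from added drug above about 55%, and viability with drug at most 40%, in both replicates (limit read from the data, passing the limit was not always enough); inconclusive means both conditions met in only one replicate; inactive means neither replicate meets both conditions.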

Legend:
[1] = HUVEC growth inhibition – cell-based, human, primary screen (AID 575;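 active means viability at or below 30% in both replicate assays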;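 further: 100% = median of untreated cell wells with 0.1% DMSO on each plate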); settings: HUVEC proliferation, CellTiter-Glo luminescence, 72 h; at 10 µM; stronger effect = lower value
Summary of the method: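 System: primary human umbilical vein endothelial cells; Quantity: 1250 endothelial cells in each well; Buffer or medium: supplemented EBM, 2% fetal bovine serum; Doses: one dose, 10 µM final, 0.1% DMSO; Incubation: 72 h compound incubation; Technique: ATP-based CellTiter-Glo luminescent read; Evaluation: percent of median DMSO-control luminescence; Controls: vehicle and MePR control wells.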

[2] = H69AR cell proliferation blockers – human, duplicate replicates, primary screen (AID 580;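 active means viability at or under a set limit in both replicates, limit being median viability minus 3 SD, cut at about 48% in these data, passing the limit was not always enough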;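 further: 100% = mean luminescence of untreated wells and 0% = no signal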); settings: H69AR lung tumor cells viability, ATP luminescence, 72 h; at 10 µM; stronger effect = lower value
[3] = MRP1 drug-resistance reversers in H69AR cells – cell-based, doxorubicin co-treatment, pilot screen (AID 601); settings: CellTiter-Glo, 72 h, at 10 µM; for differential viability (reversal): stronger effect = higher value
[4] = yeast transport mutant growth inhibition pilot in 384-well plates, post-Golgi transport modulator project (AID 636; in the data active means inhibition above about 31%); settings: absorbance 615 nm, about 18 h, stronger effect = higher value
[5] = growth suppression of yeast trafficking mutant, preliminary HTS, modulators of trafficking downstream of Golgi apparatus project, 1536-format plate, OD 615 nm (AID 637; in the data active means inhibition above about 30%); settings: yeast transport mutant growth, absorbance 615 nm, 18 h; stronger effect = higher value
[6] = H69AR cells + 2 uM doxorubicin, measured here: viability with 2 uM doxorubicin, stronger effect = lower value
[7] = H69AR cells, compound alone cytotoxicity

Row | SMILES | viability [1] | viability [2] | differential viability (reversal) ([3]; H69AR cells + 2 uM doxorubicin) | viability [3, 6] | viability [3, 7] | inhibition [4] | inhibition [5]
1 | COc1ccc(C(=O)CSc2nnc(CNc3ccc(C)cc3C)o2)cc1 | 86.8% (inactive) | 82.2% (inactive) | 0.595% (inactive) | 81.6% | 82.2% | -2.76% (inactive) | 1.9% (inactive)
2 | CCS(=O)(=O)N1CCC(C(=O)NCc2cccs2)CC1 | 87.2% (inactive) | 99.3% (inactive) | 9.73% (inactive) | 89.6% | 99.3% | -1.04% (inactive) | -3.02% (inactive)
3 | CSc1nnc(-c2cnccn2)n1C | 107% (inactive) | 90.7% (inactive) | 0.99% (inactive) | 89.7% | 90.7% | -0.39% (inactive) | 4.92% (inactive)
4 | CCOC(=O)Cc1nnc(NC(=O)CSc2nnc3c4ccccc4n(C(C)C)c3n2)s1 | 83.9% (inactive) | 75.6% (inactive) | 0.7% (inactive) | 74.9% | 75.6% | -0.91% (inactive) | -1.43% (inactive)
5 | Cc1ccccc1OCCn1c(=O)oc2ccccc21 | 82.3% (inactive) | 91.5% (inactive) | 16.8% (inactive) | 74.7% | 91.5% | -5.07% (inactive) | 2.38% (inactive)
6 | COc1cc(NC(=O)c2cc(-n3cnnc3)ccc2Cl)cc(OC)c1 | 93.6% (inactive) | 104% (inactive) | 19.9% (inactive) | 83.7% | 104% | 0% (inactive) | -1.11% (inactive)
7 | COc1cccc(CC(NC(C)=O)C(=O)NC2CCN(c3c4c(nc5ncnn35)CCC4)CC2)c1 (configuration not stated) | 90.4% (inactive) | 96.1% (inactive) | 8.17% (inactive) | 87.9% | 96.1% | -6.18% (inactive) | 3.17% (inactive)
8 | CC(=O)N1C(=O)c2cccc3cccc(c23)C(=O)N1C(C)=O | 96.1% (inactive) | 91.8% (inactive) | -1.27% (inactive) | 93% | 91.8% | -1.05% (inactive) | -1.43% (inactive)
9 | Cc1ccc(S(=O)(=O)Cn2nnnc2C(C(C)C)N2CCN(C(=O)c3ccco3)CC2)cc1 (configuration not stated) | 94.8% (inactive) | 91.3% (inactive) | 8.2% (inactive) | 83.1% | 91.3% | -4% (inactive) | -4.29% (inactive)
10 | CCc1c(C)nc(N)n2c(SCC(=O)N3CCCc4ccccc43)nnc12 | 107% (inactive) | 100% (inactive) | 11.3% (inactive) | 89.1% | 100% | -3.29% (inactive) | -0.32% (inactive)
11 | O=C1c2ccccc2NC(c2ccco2)N1O (configuration not stated) | 97.2% (inactive) | 96.5% (inactive) | 9.15% (inactive) | 87.3% | 96.5% | -3.38% (inactive) | 0.32% (inactive)
12 | Cc1ccc(C2C(C#N)=C(N)Oc3cc4c(cc32)OCO4)cc1 (configuration not stated) | 48.4% (inactive) | 10.2% (active) | -44.2% (inactive) | 54.4% | 10.2% | -4.42% (inactive) | 1.27% (inactive)
13 | CN(C)C(=O)C12CCC(C)(c3nc4ccccc4nc31)C2(C)C (configuration not stated) | 105% (inactive) | 88.8% (inactive) | 2.95% (inactive) | 85.8% | 88.8% | 3.03% (inactive) | -4.6% (inactive)
14 | CCOc1ccc(N(CC(=O)NCc2cccc(OC)c2)S(=O)(=O)c2c(C)noc2C)cc1 | 93.4% (inactive) | 91.2% (inactive) | -4.58% (inactive) | 95.8% | 91.2% | 0.27% (inactive) | -2.86% (inactive)
15 | Cc1cc(C)c2c(N)c(C(=O)c3ccccc3)oc2n1 | 80.2% (inactive) | 90.4% (inactive) | -1.71% (inactive) | 92.1% | 90.4% | -7.6% (inactive) | 2.22% (inactive)
16 | CN(C)S(=O)(=O)n1cnc(-c2ccccc2)c1-c1ccccc1 | 99.8% (inactive) | 98.3% (inactive) | -3.79% (inactive) | 102% | 98.3% | -1.32% (inactive) | -2.86% (inactive)
17 | O=C(c1noc2c1CCc1ccccc1-2)N1CCOCC1 | 95.6% (inactive) | 96.4% (inactive) | 6.12% (inactive) | 90.3% | 96.4% | -0.13% (inactive) | -2.86% (inactive)
18 | Cc1nc(-c2ccc(NC(=O)c3cccs3)cc2)cs1 | 58.8% (inactive) | 62.3% (inactive) | 9.12% (inactive) | 53.2% | 62.3% | 0.13% (inactive) | 1.9% (inactive)
19 | CCCn1c(SCC(=O)Nc2ccccc2C(=O)OC)nc2c1c(=O)n(C)c(=O)n2C | 94.9% (inactive) | 84.5% (inactive) | 2.33% (inactive) | 82.2% | 84.5% | -7.47% (inactive) | 3.02% (inactive)
20 | O=C(Nc1ccc(S(=O)(=O)Nc2ccc(Cl)cc2)cc1)C1CCCO1 (configuration not stated) | 62% (inactive) | 90.2% (inactive) | 0.92% (inactive) | 89.3% | 90.2% | -6% (inactive) | -5.4% (inactive)
21 | COc1ccc(Cn2nnnc2C(c2ccncc2)N2CCOCC2)cc1 (configuration not stated) | 90.4% (inactive) | 94.7% (inactive) | 3.26% (inactive) | 91.4% | 94.7% | 0.78% (inactive) | 0.95% (inactive)

Row | SMILES | viability [1] | viability [2] | differential viability (reversal) ([3]; H69AR cells + 2 uM doxorubicin) | viability [3, 6] | viability [3, 7] | inhibition [4] | inhibition [5]
22 | COc1ccc(Br)cc1S(=O)(=O)N1CCOCC1 | 99.7% (inactive) | 87.2% (inactive) | 3.77% (inactive) | 83.5% | 87.2% | -2.76% (inactive) | 1.75% (inactive)
23 | CC(OC(=O)c1cccc(NS(C)(=O)=O)c1)C(=O)Nc1ccc(N2CCOCC2)cc1 (configuration not stated) | 98.9% (inactive) | 96% (inactive) | 9.84% (inactive) | 86.1% | 96% | 0.78% (inactive) | -2.54% (inactive)
24 | COc1oc(-c2ccccc2)nc1C(F)(F)F | 94.3% (inactive) | 109% (inactive) | 9.45% (inactive) | 99.9% | 109% | -3.82% (inactive) | -2.38% (inactive)
25 | CCOC(=O)C1C(=O)NC(SCC(=O)Nc2nccs2)=C(C#N)C1c1ccccc1OCC (configuration not stated) | 76.2% (inactive) | 71.3% (inactive) | -1.05% (inactive) | 72.3% | 71.3% | -1.45% (inactive) | 7.78% (inactive)
26 | O=C1CC(C(=O)Nc2ccc(Br)cc2)C2(CCCC2)O1 (configuration not stated) | 109% (inactive) | 101% (inactive) | 8.19% (inactive) | 93.1% | 101% | -4% (inactive) | -1.75% (inactive)
27 | CCn1c(Cc2ccccc2)nnc1SCC(=O)Nc1nc2ccccc2s1 | 87.9% (inactive) | 104% (inactive) | 4.48% (inactive) | 99.9% | 104% | -3.03% (inactive) | 6.51% (inactive)
28 | C#CCN1C(=O)C(O)(CC(=O)c2cc(OC)ccc2OC)c2ccccc21 (configuration not stated) | 78.6% (inactive) | 38.7% (active) | -16.8% (inactive) | 55.5% | 38.7% | -4.8% (inactive) | 1.9% (inactive)
29 | CCOC(=O)NC(=O)CSc1nnc(C)s1 | 115% (inactive) | 105% (inactive) | 8.07% (inactive) | 96.5% | 105% | -4.08% (inactive) | 3.65% (inactive)
30 | Cc1noc(C)c1COc1cccc(C(=O)Oc2ccc3c(c2)OCO3)c1 | 88.8% (inactive) | 79.5% (inactive) | -5.05% (inactive) | 84.5% | 79.5% | -4.81% (inactive) | 1.75% (inactive)
31 | Cn1c(-c2ccc(F)cc2)cnc1NCc1ccccc1 | 108% (inactive) | 66.2% (inactive) | -15.4% (inactive) | 81.6% | 66.2% | -3.03% (inactive) | 4.6% (inactive)
32 | Cc1ccccc1CN1CCN(CC(=O)NCc2ccco2)C1=O | 101% (inactive) | 83% (inactive) | -0.72% (inactive) | 83.7% | 83% | -1.17% (inactive) | 4.92% (inactive)
33 | COC(=O)Cn1c(=O)c2c(nc(Br)n2CC(=O)OC)n(C)c1=O | 91.6% (inactive) | 86.5% (inactive) | 6.83% (inactive) | 79.7% | 86.5% | -4.53% (inactive) | -0.79% (inactive)
34 | Cn1nc(-c2ccc(C(=O)NCC3CCCO3)cc2)c2ccccc2c1=O (configuration not stated) | 88.3% (inactive) | 84.7% (inactive) | 13.5% (inactive) | 71.2% | 84.7% | -3.12% (inactive) | 7.14% (inactive)
35 | C=CCSc1n[nH]c(-c2ccc(OC)cc2)n1 | 108% (inactive) | 90.3% (inactive) | 2.41% (inactive) | 87.9% | 90.3% | -4.53% (inactive) | -2.06% (inactive)
36 | Cc1c(C(=O)Nc2ccncc2)oc2c1C(=O)CC(C)(C)C2 | 95.9% (inactive) | 91.3% (inactive) | -5.27% (inactive) | 96.6% | 91.3% | -8.4% (inactive) | -1.43% (inactive)
37 | COC(=O)COc1ccc(C(=O)OC)cc1 | 92.8% (inactive) | 108% (inactive) | 10.4% (inactive) | 97.4% | 108% | -1.84% (inactive) | -2.38% (inactive)
38 | CCOc1ccccc1Nc1nc2ccccc2[nH]1 | 92.7% (inactive) | 94.2% (inactive) | 1.97% (inactive) | 92.3% | 94.2% | 0.91% (inactive) | -6.03% (inactive)
39 | Cc1onc(-c2c(Cl)cccc2Cl)c1C(=O)NCCN1CCOCC1 | 94.9% (inactive) | 89.9% (inactive) | -8.8% (inactive) | 98.7% | 89.9% | -3.03% (inactive) | 1.43% (inactive)
40 | COc1ccc(C(=O)N2CCOCC2)cc1Br | 116% (inactive) | 101% (inactive) | 5.83% (inactive) | 95% | 101% | -2.24% (inactive) | -4.92% (inactive)
41 | Cc1ccc(C)c(Cn2c(=O)n(CCC(=O)NCc3ccco3)c(=O)c3sccc32)c1 | 74.6% (inactive) | 87.7% (inactive) | -0.04% (inactive) | 87.7% | 87.7% | -2.86% (inactive) | -0.63% (inactive)
